Screening results as filed in PubChem BioAssay.
The sample as a whole holds a higher share of hits than the screen did.
Fibroblast inh – blocks proliferation of human lung fibroblasts. AID 719. LL 47 human lung fibroblast viability, ATP luminescence; stronger effect = lower value. 1.1% of 85,000 active. viability, % at 10 µM;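 active = viability at or below 50% in the single dose screen; inactive = viability above 50%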;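 also: compound exposure lasted 72 h before the ATP readout; 100% = median luminescence of untreated cell-only wells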
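Benchmarks: Cell-only wells, no compound | Test system: LL 47 human lung fibroblasts, passage 12 or lower | Input: 1,150 cells/well | Measured by: CellTiter-Glo luminescence measuring cellular ATP | Medium: IMEM, 15% FBS supplement | Schedule: Overnight attachment after seeding, then 72 h compound exposure at 37 °C | Doses: Compound addition at 0.1% DMSO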
H69AR growth 86K – blocks growth of human H69AR lung tumor cells | AID 598 | H69AR lung tumor viability, ATP luminescence, 72 h; stronger effect = lower value | viability, % at 10 µM | 6% of 85,000 active;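 active = viability at or below 40%; inactive = viability above 40%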;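 also: multidrug resistant small cell line overexpressing MRP-1 efflux transporter; 100% = mean luminescence of untreated control wells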
PTEN del growth – suppresses growth of cells with PTEN deletion; HCT116 PTEN-null viability, CellTiter-Glo, 60 h; stronger effect = lower value; viability, % at 10 µM; 1.2% of 140,000 active; AID 827;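 active = viability at or below a set limit, 4 SD under the median of all tested compounds, cut at about 3.7% in these data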;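 also: PTEN knockout HCT116 line with beta catenin targeted HCT116 as companion control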
bCat KO growth – beta-catenin-lacking colon tumor cell growth suppression; HCT116 beta-catenin knockout viability, CellTiter-Glo, 60 h; stronger effect = lower value; viability, % at 10 µM; 1.5% of 140,000 active;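 active = viability at or under a set limit, the compound median less 4 SD, cut at about 6% in these data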;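 also: 0% = Hyamine 1622 control at 20 µM and 100% = untreated cell control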
HUVEC inhibit – blocks proliferation of human endothelial cells; HUVEC proliferation, CellTiter-Glo luminescence, 72 h; stronger effect = lower value; viability, % at 10 µM (by protocol); 1.1% of 86,000 active; AID 648;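 active = viability at or below 30%; inactive = viability above 30%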;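 also: 100% = median luminescence of DMSO-only cell control wells on each plate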
* marks the source's active call; other numbers are inactive results; · = not tested or not shown.

SMILES	Fibroblast inh	H69AR growth 86K	PTEN del growth	bCat KO growth	HUVEC inhibit
CCCCNC(=O)CSc1nc2cc(OC)c(OC)cc2c(=O)n1Cc1ccc(OC)cc1	·	·	0.6*	1.3*	·
COc1cc(C(=O)N2CCCN(c3nc4cc(C)ccc4cc3C#N)CC2)cc(OC)c1OC	87.1	9.8*	·	·	88.2
Cc1[nH]c2c(C)cccc2c1CCNC(=O)c1ccc2c(c1[N+](=O)[O-])C(=O)c1ccccc1C2=O	·	·	2.0*	2.1*	·
CC(=O)OCCCNc1cc(Sc2ccc(Cl)cc2)c2nonc2c1[N+](=O)[O-]	·	·	1.6*	1.5*	·
Cn1c(Cn2nnc3ccccc32)nnc1SCC(=O)Nc1nccs1	·	·	94.5	86.8	·
CC(=O)Nc1ccc(S(=O)(=O)NC2(C(F)(F)F)N=C(c3ccccc3)NC2=O)cc1 (configuration not stated)	·	·	104.9	107.8	·
CCOC(=O)C(C)(C)N(Cc1ccc(Cl)cc1)S(=O)(=O)c1ccc(Cl)c([N+](=O)[O-])c1	·	·	1.6*	1.1*	·
COc1ccc(-c2nc(N)n(C(=O)c3ccccc3Cl)n2)cc1	·	·	100.4	100.2	·
COc1ccccc1N1C(=O)CC(Sc2n[nH]c(-c3cccc(C)c3)n2)C1=O (configuration not stated)	·	·	100.3	100.2	·
O=C(CNC(=O)c1ccccc1Cl)N/N=C/c1ccc([N+](=O)[O-])s1	·	·	14.3	10.9	·
CCN(C(=O)c1coc(=O)c(Br)c1)c1ccc2c(c1)OCO2	92.0	2.0*	84.9	83.2	76.7
O=C(NC(c1ccccc1)c1ccccc1)C1CCCN(S(=O)(=O)c2cnc[nH]2)C1 (configuration not stated)	99.7	89.3	90.6	92.3	101.6
CC1CCCCN1S(=O)(=O)c1ccc(S(=O)(=O)N2CCN(c3ccc(F)cc3)CC2)cc1 (configuration not stated)	72.4	19.3*	90.4	84.9	55.7
CC(C)=CCC/C(C)=C/CCC(C)NCCN1CCNCC1 (configuration not stated)	13.8*	51.7	1.8*	1.8*	61.2
CC1CCN(c2ccc(NC(=S)NC(=O)c3ccc(-c4cccc([N+](=O)[O-])c4)o3)cc2)CC1	74.5	24.7*	66.4	65.9	72.1
Cc1ccc2c(CC(=O)Nc3ccc(N4CCN(C)CC4)cc3C)coc2c1	69.1	21.7*	44.4	46.1	15.3*
Cc1ccc(C(C)C)c(OCC(=O)Nc2ccc3c(c2)nc(CN2CCCC2)n3C)c1	90.8	80.7	2.5*	3.4*	25.3*
Cc1ccc(C=Nc2ccc(N(C)C)cc2)o1	105.6	67.6	37.9	5.4*	90.5
Cc1ccc(NC(=O)C(C)c2ccc([N+](=O)[O-])cc2)cc1Cl (configuration not stated)	·	·	46.2	57.8	·
C=CCn1c(C)cc(C(=O)COC(=O)c2ccc3c(c2)NC(=O)CS3)c1C	·	·	64.5	72.1	·
CCOc1ccc(C2c3c(oc4ccccc4c3=O)C(=O)N2c2ccc(C)cn2)cc1OC (configuration not stated)	92.8	55.4	73.2	85.4	93.6
COc1ccc(C(=O)Nc2cc(C)on2)cc1	97.3	90.0	99.5	86.7	94.7
CC(C)(O)c1cn(-c2nonc2N)nn1	101.2	90.2	88.8	101.8	99.9
COc1ccc(CCn2c(-c3ccco3)nc3nc4ccccc4nc32)cc1	94.8	58.1	70.0	70.3	96.1
c1ccc(Cn2ncc3c2ncn2nc(-c4ccncc4)nc32)cc1	99.4	84.5	·	·	97.5
SMILES	Fibroblast inh	H69AR growth 86K	PTEN del growth	bCat KO growth	HUVEC inhibit
COc1cccc(-c2nnc3sc(C4CCCCC4)nn23)c1	85.9	54.8	17.7	18.0	67.7
CCOC(=O)c1[nH]c2ccc(OC)cc2c1NC(=O)c1ccc2c(c1)OCO2	97.0	68.8	79.0	87.2	90.3
C=C(C)CNC(=S)NNC(=O)CCn1c2ccc(Cl)cc2c2cc(Cl)ccc21	·	·	3.5*	2.7*	·
CCOC(=O)C(C)(C)NS(=O)(=O)c1ccc(Cl)c([N+](=O)[O-])c1	·	·	77.4	59.7	·
CN1CCN(c2cc(-c3ccccc3)nc3cc(-c4ccc(F)cc4)nn23)CC1	·	·	1.3*	3.8*	·
CCOC(=O)c1c(C)[nH]c(C(=O)COC(=O)CNC(=O)c2ccc(Cl)cc2Cl)c1C	·	·	100.3	92.7	·
Cc1nn(-c2ccccc2)c(=S)c2ccccc12	·	·	93.2	94.8	·
COc1cc(/C=C/C(=O)N2C(=O)c3cccc(N)c3C2=O)cc(OC)c1OC	·	·	8.9	4.5*	·
CC1(C)N(O)CC(c2cccs2)=[N+]1[O-]	113.0	103.1	91.2	82.2	95.2
O=C(OCC#CCSc1nnc(-c2ccc([N+](=O)[O-])cc2)o1)c1cccs1	98.0	36.6*	89.3	79.5	90.9
CCOc1ccc(N=CC2=C(O)CC(C)(C)CC2=O)cc1	93.2	39.8*	96.5	90.8	75.7
Cc1ccc(NC(=S)N(Cc2ccco2)C2CCN(C(C)C)CC2)cc1	·	·	80.4	82.9	·
CC(=O)n1nc(-c2ccccc2)nc1NCc1ccc(F)cc1	98.5	90.1	68.6	67.4	84.6
COc1ccc(C(c2sc3ncnn3c2O)N2CCN(c3ccccc3F)CC2)cc1OC (configuration not stated)	93.0	89.6	89.8	94.1	36.9
CCn1c(SCC(=O)Nc2sc3c(c2C#N)CCCC3)nnc1-c1ccncc1	97.0	0.9*	93.5	97.3	99.2
Cc1cc(N2CCC(N(C)C3CCCC3)CC2)nc2cc(O)ccc12	66.1	1.1*	77.6	75.5	75.7
C=CCn1c(-c2cccc(OC)c2)nc2nc3ccccc3nc21	93.3	34.1*	84.1	86.4	82.1
c1ccc(-c2ccc3c(c2)c2c4n3CCN=C4CCC2)cc1	74.7	23.9*	25.2	19.8	27.9*
COc1ccc(-c2[nH]c(-c3ccccc3)nc2SCC(=O)NCc2ccco2)cc1OC	91.0	76.2	84.2	87.0	85.9
COc1ccc(/C=C2/C(=O)N(CC3CCCO3)C(=S)N2C)c(OC)c1 (configuration not stated)	·	·	84.0	89.8	·
N#CC1=C(N)Oc2cc3ccccc3cc2C1c1cccs1 (configuration not stated)	86.5	21.0*	37.9	52.2	59.5
Cc1cc(Cl)ccc1OCCCC(N)=O	41.6*	110.8	102.7	96.6	85.5
Cc1c(C(=O)NC(C)C)sc2ncn(CC(=O)N3CCC(C)CC3)c(=O)c12	106.4	91.0	101.6	100.4	90.8
O=C(COc1nnnc2ccccc12)N1CCCc2ccccc21	102.5	86.4	92.0	87.3	91.0
CCOc1ccc(-c2[nH]ncc2Oc2cccc(OC)c2)c(O)c1	92.8	18.0*	89.5	87.4	68.8
SMILES	Fibroblast inh	H69AR growth 86K	PTEN del growth	bCat KO growth	HUVEC inhibit
CCCCCn1c(CN2CCN(c3cc(Cl)ccc3C)CC2)nc2c1c(=O)[nH]c(=O)n2C	87.3	3.5*	9.7	6.8	28.1*
COc1cccc(C2C3=C(N=c4s/c(=C\c5cccc(O)c5)c(=O)n42)c2ccccc2CC3)c1OC (configuration not stated)	·	·	1.7*	2.4*	·
C(=N\Nc1nc2ccccc2[nH]1)/c1c[nH]c2ccccc12	·	·	14.4	9.1	·
CCOc1ccc(C(=O)NCc2ccccc2)cc1Br	·	·	94.2	94.5	·
CC1CN(S(=O)(=O)c2ccc(NC(=O)c3cc(-c4ccccc4O)n[nH]3)cc2)CC(C)O1 (configuration not stated)	73.9	11.6*	8.4	16.9	55.3
Cc1ccc(-n2c(SCC(=O)Nc3nccs3)nc3c(c2=O)SCC3)cc1	27.4*	67.0	107.9	92.2	97.9
c1ccc(CSc2nnc(-c3c[nH]c4ccccc34)o2)cc1	106.2	96.7	62.6	71.5	27.2*
